Results published in article PMC3356170 (International Journal of Nanomedicine, 2012).

Legend:
[1] = Pharmacokinetics of two formulations in rats; format: in vivo, Sprague-Dawley (SD) rats
How it was run: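 SD rats (N = 6 per group) received 5 mg/kg intravenously or orally, dissolved in 0.9% NaCl. Blood was taken at set time points and centrifuged (3500 rpm, 10 min). Plasma (180 μL) was mixed with cantharidin internal standard and methanol (800 μL) and spun at 10,000 rpm for 10 min. NCTD was measured by LC-MS/MS (C18, 35°C; MRM m/z 185.0→141.1) against matrix-matched calibration from 0.1025 to 10.25 μg/mL, using peak-area ratio to internal standard. Group means gave parameters.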

[2] = Tissue distribution and elimination in mice; format: in vivo, ICR mice; details: after intravenous administration (table title)
How it was run: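 ICR mice (six per group) were used. Blood was drawn from the eye socket vein at each sampling time. After cervical dislocation, heart, liver, kidney, spleen and lung were excised, rinsed in saline, blotted and weighed. Bile was taken from the gall bladder by syringe. Tissues and fluids were homogenized and processed as for plasma. NCTD was quantified by LC-MS/MS.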

[3] = Survival time and urine output of dosed rats; format: in vivo
[4] = intravenous administration (5 mg/kg), N = 6, mean ± SD
[5] = oral administration (5 mg/kg), N = 6, mean ± SD

O=C1OC(=O)[C@H]2[C@@H]1[C@@H]1CC[C@H]2O1 [NCTD, Norcantharidin]
AUC0-t [1, 4]: 9790 ± 1260 ng·h/mL | AUC0-∞ [1, 4]: 10770 ± 2340 ng·h/mL | CL [1, 4]: 0.12 ± 0.02 L/h | MRT [1, 4]: 0.34 ± 0.10 h | Vd [1, 4]: 0.82 ± 0.45 L/kg | t1/2(α) distribution half-life [1, 4]: 0.26 ± 0.06 h | t1/2(β) [1, 4]: 2.63 ± 0.82 h | AUC0-t [1, 5]: 3850 ± 660 ng·h/mL | AUC0-∞ [1, 5]: 3870 ± 690 ng·h/mL | CL [1, 5]: 0.32 ± 0.05 L/h | Cmax [1, 5]: 1210 ± 230 ng/mL | MRT [1, 5]: 5.49 ± 4.58 h | Tmax [1, 5]: 1.50 ± 0.44 h | Vd [1, 5]: 9.48 ± 6.59 L/kg | t1/2(a) [1, 5]: 0.56 ± 0.43 h | t1/2(α) [1, 5]: 0.72 ± 0.68 h | t1/2(β) [1, 5]: 5.08 ± 4.79 h | oral bioavailability ([1]; oral versus intravenous administration, 5 mg/kg): 39.3% | Te (targeted efficiency) ([2]; Bile): 2.33 | Te (targeted efficiency) ([2]; Blood): 30.74 | Te (targeted efficiency) ([2]; Heart): 14.99 | Te (targeted efficiency) ([2]; Kidney): 11.72 | Te (targeted efficiency) ([2]; Liver): 10.07 | Te (targeted efficiency) ([2]; Lung): 22.72 | Te (targeted efficiency) ([2]; Spleen): 7.44 | survival time of rats ([3]; NCTD group): about 24 hours | urine output compared with normal rats ([3]; after dosing): one-third of normal
